GASC-1 inh: human JMJD2C demethylase inhibition; Q9H3R0; GST-JMJD2C(1-420) H3K9me3 demethylation, DELFIA europium; inhibition, % at 2.35 µM; 330,000 tested, 0.069% active; AID 2099;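 active = more than half of a compound's replicate wells show inhibition beyond 50%, single wells judged on their own value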;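 note: signal counts dimethyl H3K9 product captured on neutravidin plate; 0% = median of DMSO wells and 100% = 0.3 times that DMSO median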
EP2 modulator: modulators of human EP2 prostaglandin E2 receptor | EP2-expressing cells, cAMP HTRF FRET, PGE2 co-stimulation | induction, % at 25 µM | 260,000 tested, 0.83% active | AID 940;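 active = compounds whose cAMP rise, as percent of the full-agonist control response, exceeds 60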;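 note: rat C6 glioma line stably carrying human EP2 under a CMV promoter; the protocol text gives 20 µM as final concentration; 100% = response of wells given 1 µM PGE2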
NR2E3 ag-1: agonists of human NR2E3 nuclear receptor. Q9Y5X4. CHO-S Gal4-NCOR/VP16-NR2E3 two-hybrid, luciferase. inhibition of corepressor binding, % at 3.98 µM. 360,000 tested, 0.35% active. AID 602229;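 active = inhibition above the mean of all tested compounds plus 3 SD, cut at about 70% in these data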;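 note: 0% = DMSO with NR2E3 transfected cells and 100% = cells lacking NR2E3 construct; higher means lower luciferase signal from less NR2E3 corepressor binding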
Target sequence (Q9Y5X4 whole entry, looked up, the tested form may be a part): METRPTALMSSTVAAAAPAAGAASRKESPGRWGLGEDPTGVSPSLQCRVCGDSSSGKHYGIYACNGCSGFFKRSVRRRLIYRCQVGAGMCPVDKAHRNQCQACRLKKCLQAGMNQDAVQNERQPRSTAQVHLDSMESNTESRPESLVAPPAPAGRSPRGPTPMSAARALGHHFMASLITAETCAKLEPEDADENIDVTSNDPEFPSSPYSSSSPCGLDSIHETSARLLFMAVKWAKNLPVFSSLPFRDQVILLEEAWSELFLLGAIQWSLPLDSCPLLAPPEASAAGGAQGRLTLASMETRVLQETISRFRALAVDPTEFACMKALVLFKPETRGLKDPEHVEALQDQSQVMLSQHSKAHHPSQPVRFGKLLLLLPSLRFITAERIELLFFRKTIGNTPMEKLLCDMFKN
NR2E3 ag-2: agonists of human nuclear receptor NR2E3 | Q9Y5X4 | GST-NR2E3/biotin-RetCOR TR-FRET, 1536-well | inhibition of corepressor binding, % at 4.78 µM | 320,000 tested, 0.12% active | AID 2300;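 active = percent inhibition above the cutoff of mean plus 3 SD of all tested compounds, set per screening campaign, cut at about 20% in these data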;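 note: 0% = DMSO wells and 100% = biotin wells as full block of FRET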
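System: GST-NR2E3 and biotin-RetCOR proteins; probe or stimulus: 7 nM biotin-RetCOR; doses: compound at 4.8 µM, single dose; schedule: Compound–protein incubation for 5 h at 4 °C; detection: time-resolved FRET; read-out: percent inhibition; controls: biotin wells as high control, 0.6% DMSO wells as low control; format: 1536-well plates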
EP2 antag: EP2 receptor (human) inhibition | inhibition, % at 25 µM | C6 glioma cells expressing human EP2, cAMP TR-FRET; cells stimulated with saturating PGE2 | 260,000 tested, 0.52% active | AID 1422;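 active = percent inhibition above 40 after rounding to a whole number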;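 note: rat C6 glioma host cells with rolipram phosphodiesterase inhibitor present; the protocol text gives 20 µM as final concentration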
Furin inh: human furin inhibition | inhibition, % at 20 µM or 30 µM | P09958 | purified furin, fluorogenic substrate cleavage | AID 463115 | 220,000 tested, 0.061% active; in the data active = inhibition above about 25%
EP2 cAMP induct: EP2 receptor cAMP induction, counter-screens negative | shares compounds with EP2 modulator | C6 glioma EP2 cells, cAMP HTRF induction; plus low (about EC15) PGE2 agonist | calls only at 20 µM (by protocol) | 1,300 tested, 47% active;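 active = cAMP induction above 50% in the main assay while under 30% in all four parallel counter assays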;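 note: rat C6 glioma cells stably expressing human EP2 receptor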
Starred values were filed as active, the others as inactive; i = inactive; x = no result shown; + = active, no number; ! = not active in a repeat. Rows were chosen to be rich in hits. Some 1.3% of all compounds tested hit in one or more screens of this group.

SMILES	GASC-1 inh	EP2 modulator	NR2E3 ag-1	NR2E3 ag-2	EP2 antag	Furin inh	EP2 cAMP induct
COc1ccc(/C=C(\C#N)C(N)=O)cc1OC	x	76.5*	x	x	12.1	x	i
Brc1ccc(-c2nn3c(-c4ccco4)nnc3s2)o1	2.6	33.2	-17.8	-1.8	42.7*	-21.0	x
Cc1ccc(OCc2n[nH]c(=S)n2Cc2ccccc2)cc1	-23.7	62.0*	0.7	5.1	13.6	-17.6	i
CN(Cc1c(C(=O)N2CCc3ccccc3C2)nc2ccc(Cl)cn12)C(C1CC1)C1CC1	-14.6	76.5*	-26.1	-3.4	17.6	-18.5	i
Oc1ccccc1-c1nc2cnccn2c1NC1CCCC1	x	-72.9	x	x	x	x	x
Cc1ccc2c(c1)N(Cc1ccccn1)C(=O)C(C)O2 (stereo unspecified)	-1.8	10.8	14.8	-0.2	5.8	-11.4	x
Cc1[nH]c(=S)[nH]c(=O)c1Cc1c(O)ccc2ccccc12	x	x	-9.7	x	x	x	x
CCn1c(SCC(=O)Nc2ccccc2OC)nnc1C(C)C	x	11.7	x	x	13.4	x	x
O=S(=O)(c1cccs1)N1CN(Cc2cccs2)c2nc3ccccc3nc21	0.8	65.5*	-110.8	1.6	12.6	11.0	i
CCC(C)(C)n1nnnc1C(C(C)C)N(Cc1ccco1)Cc1cc2cc(C)ccc2[nH]c1=O (stereo unspecified)	x	49.0	x	x	10.8	x	x
COC(=O)c1c(NC(=O)c2ccc(OC)cc2)sc(C(=O)Nc2cccc(OC)c2)c1C	x	5.4	x	x	10.6	x	x
COc1ccc(Cc2n[nH]c(=S)n2Cc2ccccc2)cc1Cl	25.7	53.4	6.1	3.5	1.7	-16.3	i
O=C(O)/C=C/C(O)c1ccc(Cl)cc1 (stereo unspecified)	x	79.3*	9.2	4.5	13.2	x	i
O=C(Nc1nnc(C2CCCC2)s1)c1ccccc1Cl	x	-4.2	x	x	11.2	x	x
CC(C)CCn1c(=O)c2ccccc2c2ccccc2c1=O	-2.2	82.8*	-5.7	-1.8	7.6	-22.2	+
O=C(NCCC1=CCCCC1)c1cccc2c1C(=O)N(C1CCCCC1)C2	2.8	84.7*	-8.7	18.4	1.8	-32.6	+
CCCS(=O)(=O)N1CCC(c2nc3c(nnn3Cc3ccc(C)cc3)c(=O)[nH]2)CC1	x	28.1	x	x	9.7	x	x
COc1ccc2c(c1)cc(C)c1nnc(SCC(=O)Nc3ccc4c(c3)OCO4)n12	x	-47.0	x	x	5.6	x	x
O=C(c1ccncc1)N1CCN(S(=O)(=O)c2cccc(C(F)(F)F)c2)CC1	-8.4	x	-11.5	3.8	x	x	x
O=C1CCC(c2ccccc2)=NN1Cc1c(F)cccc1Cl	-1.4	66.4*	-3.6	-3.0	2.2	-15.9	+
O=C(Nc1nc(-c2ccc(S(=O)(=O)N3CCCC3)cc2)cs1)c1ccco1	-4.7	-49.7	-18.8	3.0	21.2	-19.3	x
CC(=O)Nc1ccc(NC(=O)c2csc([C@@H]3C[C@H](O)[C@@H](CO)O3)n2)cc1	x	x	-0.1	x	x	x	x
Oc1ccc2ccccc2c1Cc1c(O)ccc2ccccc12	x	69.6*	x	x	12.0	x	i
COc1ccc2c(-c3ccccc3)cc(N3CCOCC3)nc2c1	0.7	77.3*	2.6	-1.0	12.3	-12.9	+
Cc1ccc(-n2c(-c3nn(C)cc3Cl)n[nH]c2=S)cc1	-2.0	28.0	-27.3	3.3	3.0	-16.4	x
SMILES	GASC-1 inh	EP2 modulator	NR2E3 ag-1	NR2E3 ag-2	EP2 antag	Furin inh	EP2 cAMP induct
Cc1ccc(C2C(C#N)=C(N)Oc3n[nH]c(-c4cccs4)c32)s1 (stereo unspecified)	5.4	2.2	-29.2	1.8	43.5*!	-11.4	x
O=C(O)CCCCCCCCCCCc1ccccc1	-5.0	77.8*	-17.5	-0.5	9.6	-18.0	+
O=c1[nH]c2ccc(Cl)cc2c(-c2ccccc2)c1N1CCN(c2ccccn2)CC1	-3.3	72.7*	1.3	-0.9	7.2	-0.1	i
CCCc1[nH]nc2c1C(c1ccc(OC(C)C)cc1)C(C#N)=C(N)O2 (stereo unspecified)	x	-32.8	x	x	8.1	x	x
COc1ccccc1C1(NC(=O)c2cc(-c3ccc(C)o3)[nH]n2)CCCC1	x	-83.8	x	x	9.5	x	x
C=CCn1c(N2CCC(C(=O)NCCCN3CCOCC3)CC2)nc2ccccc21	x	-19.4	x	x	3.6	x	x
CCc1c(C)sc2ncn(C3CCN(C(=O)c4n[nH]c5c4CCCC5)CC3)c(=O)c12	x	-92.3	x	x	x	x	x
OC(c1cc(-c2ccc(Cl)cc2)nc2ccccc12)C1CCCCN1 (stereo unspecified)	-11.2	-45.9	3.3	1.6	23.9	-25.8	x
CC1(O)C(=O)c2ccccc2N(c2ccccc2)C1=O (stereo unspecified)	-3.3	16.0	12.6	-2.2	9.7	-6.2	x
Cc1nc(SCC(=O)N(C(C)C)C(C)C)c2c(C)c(C)sc2n1	x	-3.7	x	x	11.8	x	x
c1ccc2c(-c3nc(C4CCCCC4)no3)cc(-c3ccncc3)nc2c1	22.7	67.2*	3.0	1.9	5.1	-14.1	+
CSc1nnc(-c2cc3c(s2)-c2ccccc2CC3)o1	-16.5	75.9*	-112.2	1.4	9.8	-166.6	+
Nc1ccc2c3c(cccc13)-c1ccccc1-2	x	x	-91.5	x	x	x	x
O=c1cc(CSc2nnc(-c3ccc(Cl)cc3)o2)c2ccccc2[nH]1	x	2.2	x	x	11.6	x	x
COc1ccc(-n2c(COc3cccc4ccccc34)nnc2SCC(=O)NCc2ccco2)cc1	-4.5	65.9*	19.6	-0.5	11.6	2.9	i
Cc1ccc2[nH]c3c(=O)n(N)c(C)nc3c2c1	-0.5	-17.4	2.6	2.6	3.5	-17.3	x
CC(=O)c1ccc(N2CCN(C(=O)Nc3ccc(Cl)cc3)CC2)cc1	-10.2	-45.0	-16.2	1.8	11.5	-6.6	x
O=C(Nc1ccc(Br)cc1)c1cc2cc(Br)ccc2oc1=O	x	-1.0	x	x	10.2	x	x
CCCOC(=O)c1ccc(NC(=O)c2cn(CC)c3nc(C)ccc3c2=O)cc1	-2.7	67.2*	x	x	x	1.8	i
COC(=O)c1ccccc1NC(=O)CSc1nnc(-c2ccc(OC)c(OC)c2)n1C	x	28.5	x	x	7.9	x	x
Cc1cccc(-c2csc(N)c2C(=O)OC(C)C)c1	6.8	95.7*	-22.4	0.4	8.7	-18.6	+
CN(CC(=O)Nc1ccccc1-c1ccccc1)Cc1ccccc1Cl	-3.8	70.9*	-3.1	4.3	4.4	-19.6	+
CCc1nn(CC(=O)NC(C)C)c(=O)c2cc3occc3n12	x	-38.8	x	x	3.3	x	x
COCCNC(=S)N(Cc1cc2ccc(C)c(C)c2[nH]c1=O)C1CCCC1	x	39.4	x	x	4.1	x	x
C/C=C/Cn1c(SCc2ccc(C)cc2)nc2c1c(=O)[nH]c(=O)n2C	-2.1	86.0*!	-1.1	-3.2	16.4	-21.7	+
CCC(NC(=O)c1cc(-c2cnn(C)c2)n[nH]1)c1ccc(F)cc1 (stereo unspecified)	x	-51.2	x	x	5.3	x	x
